Values after ≈ are worked out from the molar mass of the structure shown.
What was measured:
[1] = system: Homo sapiens; test: AUC ( 0 to infinity) in fasting healthy human at 400 mg, po administered as single dose after 12 hrs; type: ADME, organism-based, Plasma; design: dose 400 mg, time infinity, route oral; conditions: in vivo
In short: (§1)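 Healthy male volunteers, three per cohort, one oral dose after 8-h overnight fast, fasting kept until 1 h post-dose. Plasma sampled predose and at 0.5, 1, 1.5, 2, 3, 4, 6, 8, 12, 16, 20, 24 h. Levels by validated HPLC-MS/MS (liquid-liquid extraction, positive-ion electrospray). Noncompartmental analysis, log-linear trapezoidal AUC, summarized per cohort.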

[2] = system: Homo sapiens; test: Apparent volume of distribution in fasting healthy human at 400 mg, po administered as single dose after 12 hrs; type: ADME, organism-based; conditions: in vivo; in short: as §1
[3] = system: Homo sapiens; test: Half life in fasting healthy human at 400 mg, po administered as single dose after 12 hrs; type: ADME, organism-based; conditions: in vivo; in short: as §1
[4] = Tmax in fasting healthy human at 100 mg, po administered every 12 hrs; type: ADME, organism-based; conditions: in vivo
In short: (§2)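 Six healthy male volunteers per cohort received seven oral doses q12h. Morning doses followed an 8-h fast, with fasting continued until 1 h post-dose. After the final dose (72 h after the first), plasma was sampled pre-dose and at 0.5–24 h, and assayed by validated HPLC-MS/MS. Tmax came from individual noncompartmental analysis, summarized per cohort.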

[5] = Cmax in fasting healthy human at 100 mg, po administered every 12 hrs; type: ADME, organism-based; design: dose 100 mg, route oral; conditions: in vivo
In short: (§3)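 Six healthy men per cohort dosed orally q12h for seven doses. Morning doses given after 8-h fast, with fasting until 1 h post-dose. After the final dose (72 h after the first) plasma was sampled predose and 0.5–24 h. Validated HPLC-MS/MS assay. Noncompartmental parameters (log-linear trapezoidal AUC) from all time points, summarized per cohort.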

[6] = Drug level in fasting healthy human at 100 mg, po administered every 12 hrs measured after 72 hrs; type: ADME, organism-based; conditions: in vivo, read-out: Drug uptake; in short: as §3
[7] = Drug level in fasting healthy human at 100 mg, po administered every 12 hrs measured after 84 hrs; type: ADME, organism-based; conditions: in vivo, read-out: Drug uptake; in short: as §3
[8] = AUC (0 to 12 hrs) in fasting healthy human at 100 mg, po administered every 12 hrs measured between 72 to 84 hrs postdose; type: ADME, organism-based; design: dose 100 mg, time < 12 hr, route oral; conditions: plasma; in short: as §3
[9] = system: Homo sapiens; test: Apparent volume of distribution in fasting healthy human at 100 mg, po administered every 12 hrs; type: ADME, organism-based; conditions: in vivo; in short: as §3
[10] = system: Homo sapiens; test: Half life in fasting healthy human at 100 mg, po administered every 12 hrs; type: ADME, organism-based; conditions: in vivo; in short: as §3
[11] = Tmax in fasting healthy human at 200 mg, po administered every 12 hrs; type: ADME, organism-based; conditions: in vivo; in short: as §2
[12] = Cmax in fasting healthy human at 200 mg, po administered every 12 hrs; type: ADME, organism-based; design: dose 200 mg, route oral; conditions: in vivo; in short: as §3
[13] = Drug level in fasting healthy human at 200 mg, po administered every 12 hrs measured after 72 hrs; type: ADME, organism-based; conditions: in vivo, read-out: Drug uptake; in short: as §3
[14] = Drug level in fasting healthy human at 200 mg, po administered every 12 hrs measured after 84 hrs; type: ADME, organism-based; conditions: in vivo, read-out: Drug uptake; in short: as §3
[15] = system: Homo sapiens; test: Apparent volume of distribution in fasting healthy human at 200 mg, po administered every 12 hrs; type: ADME, organism-based; conditions: in vivo; in short: as §3
[16] = system: Homo sapiens; test: Half life in fasting healthy human at 200 mg, po administered every 12 hrs; type: ADME, organism-based; conditions: in vivo; in short: as §3
[17] = Tmax in fasting healthy human at 400 mg, po administered every 12 hrs; type: ADME, organism-based; conditions: in vivo; in short: as §2
[18] = Cmax in fasting healthy human at 400 mg, po administered every 12 hrs; type: ADME, organism-based; design: dose 400 mg, route oral; conditions: in vivo; in short: as §3
[19] = Drug level in fasting healthy human at 400 mg, po administered every 12 hrs measured after 72 hrs; type: ADME, organism-based; conditions: in vivo, read-out: Drug uptake; in short: as §3
[20] = Drug level in fasting healthy human at 400 mg, po administered every 12 hrs measured after 84 hrs; type: ADME, organism-based; conditions: in vivo, read-out: Drug uptake; in short: as §3
[21] = AUC (0 to 12 hrs) in fasting healthy human at 400 mg, po administered every 12 hrs measured between 72 to 84 hrs postdose; type: ADME, organism-based; design: time < 12 hr, dose 400 mg, route oral; conditions: plasma; in short: as §3
[22] = system: Homo sapiens; test: Apparent volume of distribution in fasting healthy human at 400 mg, po administered every 12 hrs; type: ADME, organism-based; conditions: in vivo; in short: as §3
[23] = system: Homo sapiens; test: Half life in fasting healthy human at 400 mg, po administered every 12 hrs; type: ADME, organism-based; conditions: in vivo; in short: as §3
[24] = system: Homo sapiens; test: Decrease in CD4 cell count in fasting healthy human at 100 mg, po administered every 12 hrs measured after 24 hrs relative to baseline; type: functional; design: scale not given: the % may be the effect or the level left
In short: (§4)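 CD4+ counts drawn before the first dose and at 2, 4, 6, 8 and 24 h after the final (seventh) q12h oral dose in fasting healthy men. Each post-dose value divided by the baseline value to give a ratio. Deviation from no effect tested by Wilcoxon rank sum, dose trend by Jonckheere-Terpstra.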

[25] = system: Homo sapiens; test: Decrease in CD4 cell count in fasting healthy human at 200 mg, po administered every 12 hrs measured after 24 hrs relative to baseline; type: functional; design: scale not given: the % may be the effect or the level left; in short: as §4
[26] = system: Homo sapiens; test: Decrease in CD4 cell count in fasting healthy human at 400 mg, po administered every 12 hrs measured after 24 hrs relative to baseline; type: functional; design: scale not given: the % may be the effect or the level left; in short: as §4
[27] = system: Homo sapiens; test: Induction of leucocytosis in po dosed fasting healthy human assessed as increase in WBC count; type: functional, organism-based
In short: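 Total WBC drawn predose and at 2, 4, 6, 8 and 24 h after oral dosing (single-dose cohorts from 200 mg, and multiple-dose cohorts). Ratio taken to baseline. WBC ratio against plasma concentration at all sampling times (n = 232) fit to an Emax model giving Emax and EC50. Per-subject maximum ratio also fit to dose, AUC0-24 and Cmax.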

[28] = AUC (0 to 12 hrs) in fasting healthy human at 200 mg, po administered every 12 hrs measured between 72 to 84 hrs postdose; type: ADME, organism-based; design: dose 200 mg, time < 12 hr, route oral; conditions: plasma; in short: as §3

Structure (SMILES): NCCCCN(Cc1nc2ccccc2[nH]1)[C@H]1CCCc2cccnc21 [MAVORIXAFOR]
- AUC [1]: 6716 ng·h/mL
- Vd [2]: 918 L
- t1/2 [3]: 11.2 h
- Tmax [4]: 1.7 h
- Cmax [5]: 461 ng/mL
- concentration at 72 h [6]: 6.8 ng/mL
- concentration at 84 h [7]: 12 ng/mL
- AUC at 12 h [8]: 937 ng·h/mL
- Vd [9]: 2663 L
- t1/2 [10]: 15.9 h
- Tmax [11]: 1.8 h
- Cmax [12]: 793 ng/mL
- concentration at 72 h [13]: 31 ng/mL
- concentration at 84 h [14]: 33 ng/mL
- Vd [15]: 1923 L
- t1/2 [16]: 11.2 h
- Tmax [17]: 1.8 h
- Cmax [18]: 2300 ng/mL
- concentration at 72 h [19]: 122 ng/mL
- concentration at 84 h [20]: 137 ng/mL
- AUC at 12 h [21]: 7660 ng·h/mL
- Vd [22]: 966 L
- t1/2 [23]: 12 h
- Activity [24]: 80%
- Activity [25]: 80%
- Activity [26]: 80%
- EC50 [27]: 0.039 µg/mL (≈ 0.112 µM)
- AUC at 12 h [28]: 1590 ng·h/mL

Source: ChEMBL document CHEMBL1150800, “Multiple-dose escalation study of the safety, pharmacokinetics, and biologic activity of oral AMD070, a selective CXCR4 receptor inhibitor, in human subjects” (Antimicrob Agents Chemother, 2007)
